This is an account of results in ChEMBL document CHEMBL4033800, “Further Developments of the Phenyl-Pyrrolyl Pentane Series of Nonsteroidal Vitamin D Receptor Modulators as Anticancer Agents” (J Med Chem, 2018).

The structures appear in SMILES notation. Calls of active or inactive are those of the source. The calls are words filed in the database; no cut-off is given here. Bounds are passed on as bounds.

As usually defined, the IC50 is the concentration that inhibits the measured activity by half. Read a high IC50 as a need for much substance.

Data set [1] relates to MCF7. Briefly: Antiproliferative activity against human MCF7 cells after 48 hrs by MTT assay. The format is functional, cell-based. The following applies: MCF7, 48 h. In general terms: Tetrazolium dyes change colour on reduction, which living cells bring about.
The next data set concerns Caco-2. Briefly: Antiproliferative activity against human Caco2 cells after 48 hrs by MTT assay. To be noted: Caco-2, 48 h. The format is functional, cell-based.
The next data set has as its system L02. Put plainly: Antiproliferative activity against human L02 cells after 48 hrs by MTT assay. In kind it is cell-based. The following applies: L02, 48 h.
The test system of data set [2] is HepG2. Briefly: Antiproliferative activity against human HepG2 cells after 48 hrs by MTT assay. In kind it is functional, cell-based. The following applies: HepG2, 48 h.
For another data set, the system named is PC-3. Put plainly: Antiproliferative activity against human PC3 cells after 48 hrs by MTT assay. The following applies: PC-3, 48 h. In kind it is functional, cell-based.
Another data set deals with T1, Vitamin D3 receptor (Homo sapiens, UniProt P11473).
T1 sequence (P11473 whole entry): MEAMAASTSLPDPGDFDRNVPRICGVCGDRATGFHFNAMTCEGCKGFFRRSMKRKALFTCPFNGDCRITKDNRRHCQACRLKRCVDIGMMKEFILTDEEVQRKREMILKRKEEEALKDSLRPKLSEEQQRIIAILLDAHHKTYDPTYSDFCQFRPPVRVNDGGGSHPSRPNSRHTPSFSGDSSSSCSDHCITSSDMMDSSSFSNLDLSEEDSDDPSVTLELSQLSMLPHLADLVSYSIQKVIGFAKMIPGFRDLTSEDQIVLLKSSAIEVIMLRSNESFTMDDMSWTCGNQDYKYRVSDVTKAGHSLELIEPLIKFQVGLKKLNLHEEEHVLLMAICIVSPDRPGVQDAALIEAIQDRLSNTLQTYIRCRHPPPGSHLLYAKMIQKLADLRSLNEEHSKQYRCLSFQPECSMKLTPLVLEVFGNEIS
Put plainly: Displacement of fluormone VDR red from human full length VDR after 4 hrs by fluorescence polarization assay. (In general: Fluorescence polarisation rises when a labelled molecule tumbles more slowly, as on binding a larger partner.)

Data set [3] has as its system MCF7. Put plainly: Induction of apoptosis in human MCF7 cells assessed as late apoptotic cells at 1 uM after 24 hrs by Annexin V-FITC/propidium iodide-staining based flow cytometry (reference value: 0.062%). The format is functional. (In general: Flow cytometry measures light scatter and fluorescence of single cells or particles in a stream.)
For data set [4], the system named is MCF7. Put plainly: Induction of cell cycle arrest in human MCF7 cells assessed as accumulation at S phase at 1 uM after 24 hrs by propidium iodide-staining based flow cytometry (reference value: 31.55%). The format is functional.
In data set [5] the test system is MCF7. Briefly: Induction of cell cycle arrest in human MCF7 cells assessed as accumulation at G2/M phase at 1 uM after 24 hrs by propidium iodide-staining based flow cytometry (reference value: 12.41%). The format is functional.
The test system of a further data set is Mus musculus. Put plainly: Hypercalcemic effect in ICR mouse at 0.5 to 5 mg/kg/day, ip administered for 7 days measured on day 8 post-dose by MTB-based assay relative to control. The format is ADME, organism-based. To be noted: in vivo, 168 h. Summed up:
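Mice were dosed i.p. over a 7-day period and serum calcium was then measured. Each dose level was compared with a vehicle-treated control group (saline cited as the comparator). Data are mean ± SEM, n = 6 per group. Significance versus vehicle was reported at p < 0.05, 0.01 and 0.001.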

In data set [6] the target is T2, Vitamin D3 receptor (Homo sapiens) (UniProt P11473).
T2 sequence (whole entry): T1 sequence (P11473 whole entry)
Briefly: Transactivation of human GAL4-fused VRD expressed in HEK293 cells co-transfected with human RXRalpha/VDRE after 24 hrs by dual luciferase reporter gene assay. The format is cell-based.

In data set [7] the test system is MCF7. Put plainly: Induction of cell cycle arrest in human MCF7 cells assessed as accumulation at G0/G1 phase at 1 uM after 24 hrs by propidium iodide-staining based flow cytometry (reference value: 56.03%). In kind it is functional.
For data set [8], the system named is HepG2. Put plainly: Induction of cell cycle arrest in human HepG2 cells at 1 uM after 24 hrs by propidium iodide-staining based flow cytometry. In kind it is functional.
For data set [9], the system named is MCF7. Put plainly: Induction of apoptosis in human MCF7 cells assessed as viable cells at 1 uM after 24 hrs by Annexin V-FITC/propidium iodide-staining based flow cytometry (reference value: 98.2%). The format is functional. The following applies: MCF7, 24 h, read-out: Activity.
Data set [10] has as its system MCF7. Put plainly: Induction of apoptosis in human MCF7 cells assessed as early apoptotic cells at 1 uM after 24 hrs by Annexin V-FITC/propidium iodide-staining based flow cytometry (reference value: 1.74%). The format is functional.
For data set [11], the system named is MCF7. Put plainly: Induction of apoptosis in human MCF7 cells assessed as necrotic cells at 1 uM after 24 hrs by Annexin V-FITC/propidium iodide-staining based flow cytometry (reference value: 0.031%). The format is functional.

Regarding `CCOC(=O)CN(C)C(=O)c1ccc(C(CC)(CC)c2ccc(OCCC(O)(CC)CC)c(C)c2)n1CC`, the IC50 stood at 3.21 µM in the data set on MCF7 [1]; 30.3 µM in the data set on Caco-2; 1.99 µM with L02; 25.3 µM in the data set on HepG2 [2]; 7.14 µM in the data set with PC-3.
For `CCn1c(C(=O)NC(C)C(=O)O)ccc1C(CC)(CC)c1ccc(OCCC(O)(CC)CC)c(C)c1` (stereo not given), the IC50 with MCF7 [1] amounted to 19.7 µM; in the data set with Caco-2, 46.5 µM; in the data set on L02, 4.04 µM; in the data set on HepG2 [2], 1.74 µM; with PC-3, 11.7 µM.
Consider `CCOc1ccc(NC(=O)c2ccc(C(CC)(CC)c3ccc(OCCC(O)(CC)CC)c(C)c3)n2CC)cc1`, for which the IC50 in the data set with MCF7 [1] is greater than 50 µM; with Caco-2, greater than 50 µM; at Vitamin D3 receptor, 4.54 µM; with L02 it was greater than 50 µM; in the data set on HepG2 [2], greater than 50 µM; with PC-3, greater than 50 µM.
For the compound `CCn1c(C(=O)N(C)CCO)ccc1C(CC)(CC)c1ccc(OCCC(O)(CC)CC)c(C)c1`, the IC50 in the data set with MCF7 [1] turned out to be 2.87 µM; in the data set on Caco-2, 0.074 µM; with L02, 2.05 µM; in the data set on HepG2 [2], 0.51 µM; in the data set on PC-3, 3.09 µM.
The corresponding values for `CCn1c(C(=O)NCCCN(C)C)ccc1C(CC)(CC)c1ccc(OCCC(O)(CC)CC)c(C)c1` are 3.35 µM, 0.49 µM, 2.42 µM, 0.11 µM and 2.15 µM.
Regarding `CCn1c(C(=O)N(C)CC(=O)O)ccc1C(CC)(CC)c1ccc(OCCC(O)(CC)CC)c(C)c1`, the IC50 in the data set on MCF7 [1] worked out at 0.079 µM; in the data set with Caco-2, 2.74 µM; at Vitamin D3 receptor it was 0.873 µM; with L02, 2.15 µM; in the data set on HepG2 [2], 5.71 µM; with PC-3, 2.25 µM. Further, the Activity in the data set with MCF7 [3] was 3.66%; in the data set with MCF7 [4], 27.68%; in the data set on MCF7 [5] it was 10.57%; in the data set with Mus musculus, “Non-Toxic”; in data set [6] it was “Dose-dependent effect”; with MCF7 [7], 61.76%. Moreover, the Activity amounted to 8.42% in the data set with MCF7 [10] and 0.17% in the data set on MCF7 [11]. Further, the result in the data set on HepG2 [8] was Active. Also, the viability at 1 µM in the data set on MCF7 [9] was 87.8%.
For `C#CC(C)OC(=O)c1ccc(C(CC)(CC)c2ccc(OCCC(O)(CC)CC)c(C)c2)n1CC` (stereo not given), the half-inhibitory concentration (IC50) is greater than 50 µM in the data set on MCF7 [1]; greater than 50 µM in the data set with Caco-2; greater than 50 µM in the data set on L02; greater than 50 µM with HepG2 [2]; 14.8 µM in the data set on PC-3.
For the compound `CCn1c(C(=O)Nc2ccc(OC(F)(F)F)cc2)ccc1C(CC)(CC)c1ccc(OCCC(O)(CC)CC)c(C)c1`, the IC50 in the data set with MCF7 [1], in the data set with Caco-2, in the data set on L02, in the data set on HepG2 [2] and with PC-3 was greater than 50 µM each time.
For `CCn1c(C(=O)N(CCC#N)CCC#N)ccc1C(CC)(CC)c1ccc(OCCC(O)(CC)CC)c(C)c1`, the IC50 in the data set with MCF7 [1] was greater than 50 µM; in the data set on Caco-2, greater than 50 µM; in the data set with L02, 37.8 µM; in the data set with HepG2 [2], 46.3 µM; in the data set on PC-3 it was greater than 50 µM.
`CCn1c(C(=O)NCCN(C)C)ccc1C(CC)(CC)c1ccc(OCCC(O)(CC)CC)c(C)c1`: the IC50 in the data set with MCF7 [1] is 0.43 µM; in the data set with Caco-2, 1.14 µM; in the data set on L02, 0.99 µM; with HepG2 [2] it was 0.24 µM; in the data set with PC-3 it was 0.87 µM.
The like results for `C#CCCOC(=O)c1ccc(C(CC)(CC)c2ccc(OCCC(O)(CC)CC)c(C)c2)n1CC` were, in that order, greater than 50 µM, greater than 50 µM, greater than 50 µM, greater than 50 µM and greater than 50 µM.
In the case of `CCn1c(C(=O)Oc2ccc(CC(=O)OC)cc2)ccc1C(CC)(CC)c1ccc(OCCC(O)(CC)CC)c(C)c1`, the IC50 with MCF7 [1], in the data set on Caco-2, with L02, with HepG2 [2] and with PC-3 was greater than 50 µM each time.
With `CCC(C)C(NC(=O)c1ccc(C(CC)(CC)c2ccc(OCCC(O)(CC)CC)c(C)c2)n1CC)C(=O)OC` (stereo not given), the IC50 in the data set with MCF7 [1], in the data set with Caco-2, with L02, in the data set with HepG2 [2] and in the data set with PC-3 was greater than 50 µM in each case.
With `CCC(C)C(NC(=O)c1ccc(C(CC)(CC)c2ccc(OCCC(O)(CC)CC)c(C)c2)n1CC)C(=O)O` (stereo not given), the IC50 in the data set on MCF7 [1] turned out to be 11.3 µM; in the data set with Caco-2, 20 µM; with L02, 9.99 µM; with HepG2 [2], 2.62 µM; with PC-3 it was 13.8 µM.
For the compound `CCn1c(C(=O)NCCN)ccc1C(CC)(CC)c1ccc(OCCC(O)(CC)CC)c(C)c1`, the IC50 with MCF7 [1] came out at 0.67 µM; in the data set with Caco-2, 1.74 µM; in the data set on L02, 2.94 µM; in the data set with HepG2 [2], 1.59 µM; in the data set with PC-3, 2.42 µM.
Consider `Cc1cc(C2(c3ccc(OCC(=O)C(C)(C)C)c(C)c3)CCCCC2)ccc1OCC(=O)C(C)(C)C`, for which the Activity with MCF7 [3] came out at 2.53%; with MCF7 [4], 28.85%; with MCF7 [5], 11.41%; in the data set with MCF7 [7] it was 59.74%; in the data set on MCF7 [10], 8.2%; in the data set with MCF7 [11], 0.33%. Moreover, the viability at 1 µM in the data set on MCF7 [9] is 88.9%.
Take `CCC(C)C(CO)NC(=O)c1ccc(C(CC)(CC)c2ccc(OCCC(O)(CC)CC)c(C)c2)n1CC` (stereo not given): the IC50 in the data set on MCF7 [1] is 29.1 µM; in the data set with Caco-2, greater than 50 µM; with L02 it was greater than 50 µM; with HepG2 [2] it was greater than 50 µM; with PC-3, 28.4 µM.
Take `CCn1c(C(=O)NC(CO)CCO)ccc1C(CC)(CC)c1ccc(OCCC(O)(CC)CC)c(C)c1` (stereo not given): the IC50 in the data set with MCF7 [1] worked out at 31.4 µM; in the data set with Caco-2 it was 40.2 µM; in the data set with L02, 3.04 µM; in the data set on HepG2 [2], 24.8 µM; in the data set with PC-3 it was 8.76 µM.
The corresponding values for `CCn1c(C(=O)NC(CC(=O)O)C(=O)OC)ccc1C(CC)(CC)c1ccc(OCCC(O)(CC)CC)c(C)c1` (stereo not given) are 10.2 µM, 25.2 µM, 7.59 µM, 10.7 µM and 11.2 µM.
Turning to `CCn1c(C(=O)NC(C)CO)ccc1C(CC)(CC)c1ccc(OCCC(O)(CC)CC)c(C)c1` (stereo not given), the IC50 in the data set on MCF7 [1] was 12.6 µM; in the data set with Caco-2 it was greater than 50 µM; in the data set with L02, 4.84 µM; in the data set on HepG2 [2], 43.1 µM; in the data set with PC-3, 7.87 µM.
The like results for `CCn1c(C(=O)Nc2cccc(C(F)(F)F)c2)ccc1C(CC)(CC)c1ccc(OCCC(O)(CC)CC)c(C)c1` were, in that order, greater than 50 µM, greater than 50 µM, greater than 50 µM, greater than 50 µM and 23.8 µM.
`C=CCN(C)C(=O)c1ccc(C(CC)(CC)c2ccc(OCCC(O)(CC)CC)c(C)c2)n1CC`: the IC50 in the data set on MCF7 [1] was greater than 50 µM; in the data set on Caco-2, greater than 50 µM; in the data set on L02, 1.19 µM; in the data set on HepG2 [2], greater than 50 µM; with PC-3 it was 12.8 µM.
As to `CCn1c(C(=O)NCC#N)ccc1C(CC)(CC)c1ccc(OCCC(O)(CC)CC)c(C)c1`, the IC50 in the data set on MCF7 [1] was greater than 50 µM; in the data set on Caco-2, greater than 50 µM; at Vitamin D3 receptor it was 0.825 µM; in the data set with L02, greater than 50 µM; with HepG2 [2] it was greater than 50 µM; with PC-3, 17.8 µM.
